Measured values reported in ChEMBL document CHEMBL1156246 (J Med Chem, 2009).
The source made the active and inactive calls. The rule behind the calls is not given here.

Experiments:
Mus musculus [1] = test: Anticonvulsant activity against 6 Hz electric shock-induced seizures in ip dosed albino mouse assessed as time of peak effect; format: functional
Mus musculus [2] = test: Neurotoxicity in ip dosed albino mouse assessed as time of peak effect by rotarod test; format: toxicity, organism-based; conditions: in vivo
Mus musculus [3] = test: Protective index, ratio of TD50 for ip dosed albino mouse to ED50 for protection against maximal electroshock-induced seizures in ip dosed albino mouse; format: functional
[4] = Neurotoxicity in ip dosed albino mouse by rotarod test; format: toxicity, organism-based; conditions: in vivo
Mus musculus [5] = test: Anticonvulsant activity in ip dosed albino mouse assessed as protection against subcutaneous metrazole-induced seizures; format: functional, organism-based
Method in brief: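 Male albino Carworth Farms No. 1 mice, dosed intraperitoneally; subcutaneous metrazol seizure model run by previously reported methods under the NIH Anticonvulsant Screening Program; protection against seizures scored.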

[6] = target: Dihydropyrimidinase-related protein 2 (Mus musculus) (UniProt O08553); test: Binding affinity to CRMP2 in ICR mouse brain […] at 5 uM by mass spectrometry in presence of rhodamine-containing 4-(3-azidopropylcarbamoyl)-2-(3,6-bis(dimethylamino)xanthylium-9-yl)benzoate; format: tissue-based
Method in brief: (§1)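 Brain soluble fraction from male 2-month ICR mice was Dounce-homogenized in 50 mM HEPES pH 7.4 and spun at 1200 × g then 100,000 × g at 4 °C. The fraction was exchanged into HEPES pH 8.0 at 2.0 mg/mL, treated with agent (5 μM, 30 min, room temperature), then clicked to rhodamine-azide (50 μM) with TCEP 1 mM, TBTA 200 μM and CuSO4 1 mM for 1 h. After SDS-PAGE, the ~62 kDa band was trypsin-digested, iTRAQ-labelled and analysed by LC-MS/MS.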

[7] = target: Dihydropyrimidinase-related protein 2 (Mus musculus) (UniProt O08553); test: Binding affinity to CRMP2 in ICR mouse brain […] at 5 uM by in-gel tryptic digestion analysis in presence of rhodamine-containing 4-(3-azidopropylcarbamoyl)-2-(3,6-bis(dimethylamino)xanthylium-9-yl)benzoate; format: tissue-based; method in brief: as §1
Rattus norvegicus [8] = test: Anticonvulsant activity in po dosed Sprague-Dawley rat assessed as protection against subcutaneous metrazole-induced seizures; format: functional, organism-based
Method in brief: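 Male albino Sprague-Dawley rats, oral dosing; subcutaneous metrazol seizure test by previously reported methods within the NIH Anticonvulsant Screening Program.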

Mus musculus [9] = test: Anticonvulsant activity in ip dosed albino mouse assessed as protection against maximal electroshock-induced seizures; format: functional
Method in brief: (§2)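 Male rodents screened through the NIH Anticonvulsant Screening Program: albino Carworth Farms No. 1 mice given compound ip, albino Sprague-Dawley rats given compound po. Maximal electroshock test: tonic hindlimb seizures were induced by corneal electrical stimulation. ED50 is given in mg/kg.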

[10] = Neurotoxicity in po dosed Sprague-Dawley rat by rotarod test; format: toxicity, organism-based; conditions: in vivo
[11] = target: Dihydropyrimidinase-related protein 2 (Mus musculus) (UniProt O08553); test: Binding affinity to CRMP2 in ICR mouse brain […] at 5 uM by Western blot analysis in presence of rhodamine-containing 4-(3-azidopropylcarbamoyl)-2-(3,6-bis(dimethylamino)xanthylium-9-yl)benzoate; format: tissue-based
Rattus norvegicus [12] = test: Anticonvulsant activity in po dosed Sprague-Dawley rat assessed as protection against maximal electroshock-induced seizures; format: functional; method in brief: as §2
Mus musculus [13] = test: Anticonvulsant activity against maximal electroshock-induced seizures in ip dosed albino mouse assessed as time of peak effect; format: functional
Mus musculus [14] = test: Anticonvulsant activity in ip dosed albino mouse assessed as protection against 6 Hz electric shock-induced seizures; format: functional
Method in brief: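 6 Hz psychomotor seizure test in mice dosed ip, with stimulation at 32 mA.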

Rattus norvegicus [15] = test: Anticonvulsant activity against maximal electroshock-induced seizures in po dosed Sprague-Dawley rat assessed as time of peak effect; format: functional
Rattus norvegicus [16] = test: Neurotoxicity in po dosed Sprague-Dawley rat assessed as time of peak effect by rotarod test; format: toxicity, organism-based; conditions: in vivo
Rattus norvegicus [17] = test: Protective index, ratio of TD50 for po dosed Sprague-Dawley rat to ED50 for protection against maximal electroshock-induced seizures in po dosed Sprague-Dawley rat; format: functional

| Compound | Time (Mus musculus [1]) [h] | Time (Mus musculus [2]) [h] | Ratio TD50/ED50 (Mus musculus [3]) | TD50 [4] [mg/kg] | Activity (Mus musculus [5]) | Activity [6] | Activity [7] | Activity (Rattus norvegicus [8]) | ED50 (Mus musculus [9]) [mg/kg] | TD50 [10] [mg/kg] | Activity [11] | ED50 (Rattus norvegicus [12]) [mg/kg] | Time (Mus musculus [13]) [h] | ED50 (Mus musculus [14]) [mg/kg] | Time (Rattus norvegicus [15]) [h] | Time (Rattus norvegicus [16]) [h] | Ratio TD50/ED50 (Rattus norvegicus [17]) |
| --- | --- | --- | --- | --- | --- | --- | --- | --- | --- | --- | --- | --- | --- | --- | --- | --- | --- |
| C#CCOC[C@@H](NC(C)=O)C(=O)NCc1ccc(N=C=S)cc1 | 0.5 | 0.25 | 2.4 | 110 | inactive | Active | Active | inactive | 45 | > 30 | Active | > 30 | 1 | 53 |  |  |  |
| CC(=O)N[C@@H](COCCN=C=S)C(=O)NCc1ccccc1 |  | 0.5 |  | 30 | inactive |  |  | inactive | > 300 |  |  | < 30 | 0.5 |  | 4 |  |  |
| CC(=O)N[C@H](COCCN=[N+]=[N-])C(=O)NCc1ccccc1 | 0.5 | 4 |  | 100 | inactive |  |  | inactive | 100 | > 30 |  | > 40 | 4 | 44 | 0.25 |  |  |
| C#CCOC[C@H](NC(C)=O)C(=O)NCc1ccc(N=C=S)cc1 |  |  |  | > 300 | inactive | Active | Active | inactive | > 300 |  | Active |  |  |  |  |  |  |
| C#Cc1ccc(CNC(=O)[C@H](COC)NC(C)=O)cc1 |  | 0.5 |  | 300 | inactive |  |  | inactive | > 300 |  |  |  | 0.5 |  |  |  |  |
| C#Cc1ccc(CNC(=O)[C@H](COCCN=C=S)NC(C)=O)cc1 |  |  |  |  | inactive |  |  | inactive |  |  | inactive |  |  |  |  |  |  |
| CCC1(c2ccccc2)C(=O)NC(=O)NC1=O [PHENOBARBITAL] |  | 0.5 |  |  | inactive |  |  | inactive | 22 |  |  | 9.1 | 1 |  | 5 | 0.5 |  |
| CC(=O)N[C@H](COCCN=C=S)C(=O)NCc1ccccc1 |  |  |  | 30 | inactive |  |  | inactive | > 300 | > 30 |  | < 30 | 0.5 |  | 4 | 4 |  |
| COC[C@@H](NC(C)=O)C(=O)NCc1ccccc1 [LACOSAMIDE] |  | 0.25 |  |  | inactive |  |  | inactive |  | > 250 |  | 4.2 | 0.5 | 10 | 0.5 | 0.5 |  |
| CC(=O)N[C@H](CO)C(=O)NCc1ccc(N=C=S)cc1 |  | 0.25 | 2 | 47 | inactive |  |  | inactive | 24 | > 250 |  | 4.2 | 0.5 |  | 4 |  | >59 |
